According to ChEMBL document CHEMBL1157606, “Acylated phenylethanoid oligoglycosides with hepatoprotective activity from the desert plant Cistanche tubulosa” (Bioorg Med Chem, 2010):

Columns and labels:
[1] = tested on: Mus musculus; experiment: Hepatoprotective activity against D-galactosamine/lipopolysaccharide-induced liver injury in ddY mouse assessed as inhibition of increase in sALT level at 25 mg/kg, po administered 1 hr before D-GalN/LPS challenge measured after 10 hrs; format: functional
Outline: (§1)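 Male ddY mice (25–30 g), fasted 20 h. Sample suspended in 5% gum arabic, given orally at 10 mL/kg 1 h before i.p. D-GalN (350 mg/kg) plus LPS (10 μg/kg) in saline. Vehicle controls dosed alike. Blood from infraorbital venous plexus at 10 h; sAST and sALT by Reitman–Frankel method. Hydrocortisone as reference.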

[2] = tested on: Mus musculus; experiment: Hepatoprotective activity against D-galactosamine/lipopolysaccharide-induced liver injury in ddY mouse assessed as inhibition of increase in sAST level at 25 mg/kg, po administered 1 hr before D-GalN/LPS challenge measured after 10 hrs; format: functional; outline: as §1
[3] = tested on: Hepatocyte; experiment: Hepatoprotective activity in ddY mouse primary cultured hepatocytes assessed as inhibition of D-galactosamine-induced cytotoxicity after 44 hrs by MTT assay; format: functional, cell-based
Outline: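 Hepatocytes isolated from male ddY mice (30–35 g) by collagenase perfusion; 4 × 10^4 cells/well in William's E with 10% FBS, pre-cultured 4 h at 37 °C, 5% CO2, then 44 h with D-GalN (2 mM) ± sample. MTT (4 h); formazan in isopropanol/0.04 M HCl, OD 570 nm (ref 655 nm). Inhibition % = (sample − control)/(normal − control) × 100.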

[4] = tested on: Mus musculus; experiment: Hepatoprotective activity against D-galactosamine/lipopolysaccharide-induced liver injury in ddY mouse assessed as inhibition of increase in sALT level at 100 mg/kg, po administered 1 hr before D-GalN/LPS challenge measured after 10 hrs; format: functional; outline: as §1
[5] = tested on: L929; experiment: Cytoprotective activity in mouse L929 cells assessed as inhibition of TNF-alpha-induced cytotoxicity after 44 hrs by MTT assay; format: functional, cell-based; conditions: L929, 44 h
Outline: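 L929 cells kept in MEM with 10% FBS and non-essential amino acids at 37 °C, 5% CO2; seeded 3 × 10^4 cells/well, exposed 44 h to TNF-α (20 ng/mL) with or without sample (DMSO, final 0.5%). Viability by MTT: formazan dissolved in acidic isopropanol, OD 570 nm (ref 655 nm). Inhibition % = (sample − control)/(normal − control) × 100.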

[6] = tested on: Peritoneal macrophage cell; experiment: Inhibition of LPS-induced nitric oxide production in ddY mouse peritoneal macrophages; format: functional, cell-based
[7] = tested on: Peritoneal macrophage cell; experiment: Inhibition of LPS-induced TNFalpha production in ddY mouse peritoneal macrophages; format: functional, cell-based
Outline: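 Thioglycollate-elicited peritoneal macrophages from male ddY mice, 5 × 10^5 cells/well in RPMI 1640 with 5% FBS, 1 h pre-culture, nonadherent cells washed off. Compound (DMSO, final 0.5%) added 10 min before LPS (medium containing 10 μg/mL), 4 h incubation; TNF-α in medium by ELISA.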

[8] = tested on: Mus musculus; experiment: Hepatoprotective activity against D-galactosamine/lipopolysaccharide-induced liver injury in ddY mouse assessed as inhibition of increase in sAST level at 100 mg/kg, po administered 1 hr before D-GalN/LPS challenge measured after 10 hrs; format: functional; outline: as §1
[9] = tested on: Mus musculus; experiment: Hepatoprotective activity against D-galactosamine/lipopolysaccharide-induced liver injury in ddY mouse assessed as inhibition of increase in sALT level at 10 mg/kg, po administered 1 hr before D-GalN/LPS challenge measured after 10 hrs; format: functional; outline: as §1
[10] = tested on: Mus musculus; experiment: Hepatoprotective activity against D-galactosamine/lipopolysaccharide-induced liver injury in ddY mouse assessed as inhibition of increase in sAST level at 10 mg/kg, po administered 1 hr before D-GalN/LPS challenge measured after 10 hrs; format: functional; outline: as §1

Row | Compound | inhibition in vivo at 25 mg/kg [1] [%] | inhibition in vivo at 25 mg/kg [2] [%] | IC50 [3] [µM] | inhibition in vivo at 100 mg/kg [4] [%] | IC50 [5] [µM] | IC50 [6] [µM] | IC50 [7] [µM] | inhibition in vivo at 100 mg/kg [8] [%] | inhibition in vivo at 10 mg/kg [9] [%] | inhibition in vivo at 10 mg/kg [10] [%]
1 | C[C@@H]1O[C@@H](O[C@@H]2[C@@H](O)[C@H](OCCc3ccc(O)c(O)c3)O[C@H](CO)[C@H]2OC(=O)/C=C/c2ccc(O)c(O)c2)[C@H](O)[C@H](O)[C@H]1O [ACETOSIDE] | 44.4 | 51.3 | 4.6 | 59.5 | 17.8 | > 100 | > 100 | 68.5 |  | 
2 | C[C@H]1O[C@H](O[C@@H]2[C@@H](O)[C@H](OCCc3ccc(O)c(O)c3)O[C@H](CO[C@H]3O[C@@H](CO)[C@H](O)[C@@H](O)[C@@H]3O)[C@H]2OC(=O)/C=C/c2ccc(O)c(O)c2)[C@@H](O)[C@@H](O)[C@@H]1O [ECHINACOSIDE] | 43.8 | 61.2 | 10.2 | 52 | 31.1 | > 100 | > 100 | 66.7 |  | 
3 | COc1cc(C2Oc3cc([C@H]4Oc5cc(O)cc(O)c5C(=O)[C@@H]4O)ccc3OC2CO)ccc1O (stereo partly drawn) [SILIBININ] |  |  | 38.8 |  | 60.4 |  |  |  |  | 
4 | C[C@]12CCC(=O)C=C1CC[C@@H]1[C@@H]2[C@@H](O)C[C@@]2(C)[C@H]1CC[C@]2(O)C(=O)CO [HYDROCORTISONE] |  |  |  |  |  |  |  |  | 97.7 | 94.2
5 | C[C@@H]1O[C@@H](O[C@@H]2[C@@H](O)[C@H](OCCc3ccc(O)c(O)c3)O[C@H](COC(=O)/C=C/c3ccc(O)c(O)c3)[C@H]2O)[C@H](O)[C@H](O)[C@H]1O [ISOACTEOSIDE] | 40.2 | 46.1 | 5.3 | 58.7 | 22.7 | > 100 | > 100 | 70.9 |  | 
